Laboratory results published in ChEMBL document CHEMBL3259667, “Bis-aryloxadiazoles as effective activators of the aryl hydrocarbon receptor” (Bioorg Med Chem Lett, 2014).

Assays:
Assay type in all cases: cell-based; call rule not given here
[1] = target: T1, Aryl hydrocarbon receptor (Mus musculus, UniProt P30561); assay: Agonist activity at AHR in mouse HC11 cells assessed as upregulation of Cyp1a1 gene expression at 10 uM after 48 hrs by RT-PCR analysis relative to control; conditions: hc11, 48 h
T1 sequence (P30561 whole entry): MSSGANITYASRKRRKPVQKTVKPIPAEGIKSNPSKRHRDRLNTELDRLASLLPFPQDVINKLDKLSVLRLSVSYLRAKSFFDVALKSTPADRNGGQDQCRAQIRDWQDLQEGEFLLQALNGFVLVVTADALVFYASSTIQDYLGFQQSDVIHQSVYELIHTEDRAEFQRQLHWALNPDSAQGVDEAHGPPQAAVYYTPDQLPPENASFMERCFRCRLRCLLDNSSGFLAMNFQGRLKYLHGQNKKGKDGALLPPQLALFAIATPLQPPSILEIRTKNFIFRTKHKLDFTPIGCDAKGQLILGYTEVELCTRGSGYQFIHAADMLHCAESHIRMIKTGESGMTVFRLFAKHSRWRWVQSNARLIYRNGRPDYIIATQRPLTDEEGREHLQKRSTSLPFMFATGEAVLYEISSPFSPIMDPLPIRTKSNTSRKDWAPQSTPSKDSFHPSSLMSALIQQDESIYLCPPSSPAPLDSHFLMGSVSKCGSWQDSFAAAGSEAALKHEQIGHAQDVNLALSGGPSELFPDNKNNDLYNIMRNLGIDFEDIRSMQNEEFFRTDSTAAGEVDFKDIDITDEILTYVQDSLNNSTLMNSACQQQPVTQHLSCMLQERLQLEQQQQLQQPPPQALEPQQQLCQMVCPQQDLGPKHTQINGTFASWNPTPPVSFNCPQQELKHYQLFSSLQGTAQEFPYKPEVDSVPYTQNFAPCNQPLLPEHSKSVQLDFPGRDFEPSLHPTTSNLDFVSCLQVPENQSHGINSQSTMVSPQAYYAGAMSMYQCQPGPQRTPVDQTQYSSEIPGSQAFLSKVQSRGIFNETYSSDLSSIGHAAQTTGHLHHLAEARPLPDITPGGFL
How it was run: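 HC11 mammary epithelial cells were exposed for 48 hours to 10 μM compound. Expression of the AHR target gene Cyp1a1 served as the activity read-out.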

[2] = target: T1, Aryl hydrocarbon receptor; assay: Agonist activity at AHR in FVB/N mouse primary mammary epithelial cells assessed as upregulation of desmoglein-3 protein level at 10 uM after 144 hrs by Western blot analysis in presence of FGF2; conditions: epithelial cell
[3] = target: T1, Aryl hydrocarbon receptor; assay: Agonist activity at AHR in FVB/N mouse primary mammary epithelial cells assessed as upregulation of desmoglein-3 protein level at 10 nM after 144 hrs by Western blot analysis in presence of FGF2; conditions: epithelial cell, 0.01 µM

Activity [1] | Activity [2] | Compound | Activity [3]
8.25% |  | O=[N+]([O-])c1cc(Cl)ccc1-c1nc(-c2ccncc2)no1 | 
0.29% |  | COC(=O)c1cccc(-c2noc(-c3ccccc3F)n2)c1 | 
0.37% |  | Clc1ccc(-c2nc(-c3ccncc3)no2)c(Cl)c1 | 
0.53% |  | Clc1ccc(-c2nc(-c3ccncc3)no2)c(Cl)c1Cl | 
128.53% | Active | Clc1ccc(-c2nc(-c3ccccc3)no2)c(Cl)c1 | 
638.8% | Active | Nc1cc(Cl)ccc1-c1nc(-c2ccccc2)no1 | 
0.36% |  | O=[N+]([O-])c1cc(C(F)(F)F)ccc1-c1nc(-c2ccccc2)no1 | 
0.42% |  | COc1ccc(-c2nc(-c3ccccc3)no2)c([N+](=O)[O-])c1 | 
0.25% |  | O=[N+]([O-])c1cc(O)ccc1-c1nc(-c2ccccc2)no1 | 
0.39% |  | COC(=O)Oc1ccc(-c2nc(-c3ccccc3)no2)c([N+](=O)[O-])c1 | 
2.43% |  | C#CCOc1ccc(-c2nc(-c3ccccc3)no2)c([N+](=O)[O-])c1 | 
122.64% | Active | O=[N+]([O-])c1cc(F)ccc1-c1nc(-c2ccccc2)no1 | 
58.63% | Active | Nc1cc(C(F)(F)F)ccc1-c1nc(-c2ccccc2)no1 | 
25.79% | Not Active | Clc1ccc(-c2nc(-c3ccccc3)no2)c(Cl)c1Cl | 
1.84% | Not Active | FC(F)(F)c1cccc(-c2noc(-c3ccc(Cl)cc3Cl)n2)c1 | 
0.18% |  | COC(=O)c1cccc(-c2noc(-c3ccc(Cl)cc3Cl)n2)c1 | 
5.91% |  | Clc1ccc(-c2nc(-c3ccccc3Cl)no2)c(Cl)c1 | 
1.59% |  | Clc1cccc(-c2noc(-c3ccc(Cl)cc3Cl)n2)c1 | 
8.15% |  | Clc1ccc(-c2noc(-c3ccc(Cl)cc3Cl)n2)cc1 | 
0.66% |  | C#CCOc1ccc(-c2noc(-c3ccc(Cl)cc3Cl)n2)cc1 | 
0.29% |  | C#CCOc1ccc(-c2noc(-c3ccc(Cl)cc3[N+](=O)[O-])n2)cc1 | 
0.62% |  | C=CCOc1ccc(-c2noc(-c3ccc(Cl)cc3N)n2)cc1 | 
0.38% |  | C#CCOc1ccc(-c2noc(-c3ccc(Cl)cc3N)n2)cc1 | 
0.35% |  | CC(=O)Oc1ccc(-c2nc(-c3ccncc3)no2)c([N+](=O)[O-])c1 | 
 |  | Clc1cc2c(cc1Cl)Oc1cc(Cl)c(Cl)cc1O2 [2,3,7,8-TETRACHLORODIBENZO-P-DIOXIN] | Active
3.71% |  | O=C(O)c1cccc(-c2noc(-c3ccccc3F)n2)c1 [ATALUREN] | 
